Source: ChEMBL document CHEMBL3856250, “Discovery of 6-Fluoro-5-(R)-(3-(S)-(8-fluoro-1-methyl-2,4-dioxo-1,2-dihydroquinazolin-3(4H)-yl)-2-methylphenyl)-2-(S)-(2-hydroxypropan-2-yl)-2,3,4,9-tetrahydro-1H-carbazole-8-carboxamide (BMS-986142): A Reversible Inhibitor of Bruton's Tyrosine Kinase (BTK) Conformationally Constrained by Two …” (J Med Chem, 2016)
In brackets after ≈: the same amount, converted by molar mass.

Experiments:
[1] = Oral bioavailability in mouse at 3 mg/kg; format: ADME, organism-based; conditions: in vivo
Mus musculus [2] = test: Antiathritis activity in anticollagen antibody-induced arthritis BALB/c mouse model assessed as reduction in LPS-induced paw swelling at 5 mg/kg, po qd followed by LPS addition on day 3 measured after 11 days relative to control; format: functional; set-up: scale not given: the % may be the effect or the level left
[3] = MRT in dog at 1 mg/kg, iv; format: ADME, organism-based, Canis lupus familiaris; conditions: in vivo
[4] = MRT in rat at 2 mg/kg, iv; format: ADME, organism-based; conditions: in vivo
[5] = Half life in cynomolgus monkey at 2 mg/kg, iv; format: ADME, organism-based, Macaca fascicularis; conditions: in vivo
[6] = Protein binding in human serum; format: ADME; conditions: read-out: PPB (converted)
[7] = Bioavailability in mouse at 10 mg/kg; format: ADME, organism-based; conditions: in vivo
[8] = Volume of distribution at steady state in dog at 1 mg/kg, iv; format: ADME, organism-based, Canis lupus familiaris; conditions: in vivo, read-out: Vdss
[9] = target: Tyrosine-protein kinase BTK (Mus musculus, UniProt P35991); test: Inhibition of BTK in mouse whole blood assessed as suppression of BCR/anti-IgM/IgG-stimulated CD69 surface expression after 18 hrs with agitation by FITC-staining based FACS analysis; format: tissue-based
Chain of Tyrosine-protein kinase BTK (Mus musculus, UniProt P35991) (P35991 whole entry): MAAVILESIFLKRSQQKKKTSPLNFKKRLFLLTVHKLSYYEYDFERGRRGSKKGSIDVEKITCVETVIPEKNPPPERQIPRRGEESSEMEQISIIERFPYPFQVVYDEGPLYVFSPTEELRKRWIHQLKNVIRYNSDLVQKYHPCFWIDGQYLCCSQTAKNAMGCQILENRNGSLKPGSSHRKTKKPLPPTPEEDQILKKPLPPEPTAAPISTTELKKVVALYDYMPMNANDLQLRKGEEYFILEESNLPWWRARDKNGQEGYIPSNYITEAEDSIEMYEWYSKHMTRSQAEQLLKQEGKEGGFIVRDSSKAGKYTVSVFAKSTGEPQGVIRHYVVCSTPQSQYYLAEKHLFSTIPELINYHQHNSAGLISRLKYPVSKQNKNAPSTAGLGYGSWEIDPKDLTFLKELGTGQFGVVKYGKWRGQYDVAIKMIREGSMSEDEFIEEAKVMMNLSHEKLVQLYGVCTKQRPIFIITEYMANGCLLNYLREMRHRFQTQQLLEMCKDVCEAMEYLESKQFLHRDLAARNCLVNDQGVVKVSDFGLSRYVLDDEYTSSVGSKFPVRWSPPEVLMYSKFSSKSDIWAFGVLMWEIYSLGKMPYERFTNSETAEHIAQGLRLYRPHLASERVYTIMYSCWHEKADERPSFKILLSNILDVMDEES
In short: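 Mouse whole blood was incubated with compound and stimulated with F(ab′)2 goat anti-mouse IgG+IgM (100 μg/mL) in the same way as the human assay (18 h, 37 °C, agitation). B cells were gated by APC anti-CD19, and CD69 was quantified as FITC MFI by FACS.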

[10] = Permeability of the compound at pH 7.4 by PAMPA assay; format: ADME; conditions: read-out: permeability
[11] = Oral bioavailability in rat at 5 mg/kg; format: ADME, organism-based; conditions: in vivo
[12] = AUC in rat at 5 mg/kg, po; format: ADME, organism-based; conditions: in vivo
Mus musculus [13] = test: Antiathritis activity in anticollagen antibody-induced arthritis BALB/c mouse model assessed as reduction in LPS-induced paw swelling at 20 mg/kg, po qd followed by LPS addition on day 3 measured after 11 days relative to control; format: functional; set-up: scale not given: the % may be the effect or the level left
[14] = Cmax in dog at 2 mg/kg, po; format: ADME, organism-based, Canis lupus familiaris; set-up: dose 2 mg/kg, route oral; conditions: in vivo
Cytochrome P450 1A2 = target: T1, Cytochrome P450 1A2 (Homo sapiens, UniProt P05177); test: Inhibition of CYP1A2 (unknown origin); format: ADME
T1 sequence (P05177 whole entry): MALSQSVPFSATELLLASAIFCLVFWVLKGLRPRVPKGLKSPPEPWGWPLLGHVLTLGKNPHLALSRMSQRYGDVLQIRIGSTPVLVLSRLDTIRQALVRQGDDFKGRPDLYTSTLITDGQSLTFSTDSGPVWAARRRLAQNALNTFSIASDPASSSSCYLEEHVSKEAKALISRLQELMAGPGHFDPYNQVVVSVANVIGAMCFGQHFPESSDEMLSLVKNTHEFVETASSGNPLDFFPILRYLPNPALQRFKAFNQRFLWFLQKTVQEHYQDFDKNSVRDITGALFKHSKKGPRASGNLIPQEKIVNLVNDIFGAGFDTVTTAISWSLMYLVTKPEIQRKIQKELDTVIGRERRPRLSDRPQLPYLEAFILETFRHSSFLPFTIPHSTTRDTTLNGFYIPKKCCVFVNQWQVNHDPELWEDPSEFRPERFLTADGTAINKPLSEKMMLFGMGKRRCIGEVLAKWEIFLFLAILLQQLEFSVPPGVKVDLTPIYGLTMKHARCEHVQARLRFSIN

[15] = Solubility of the compound in fed state stimulated intestinal fluid; format: ADME; conditions: fed state simulated intestinal fluid (FeSSIF)
[16] = Clearance in mouse at 3 mg/kg, iv; format: ADME, organism-based; conditions: in vivo
[17] = MRT in mouse at 3 mg/kg, iv; format: ADME, organism-based; conditions: in vivo
[18] = Tmax in dog at 2 mg/kg, po; format: ADME, organism-based, Canis lupus familiaris; conditions: in vivo
[19] = Solubility of the compound in fasted state stimulated intestinal fluid; format: ADME; conditions: fasted state simulated intestinal fluid (FaSSIF)
[20] = target: T2, Tyrosine-protein kinase BTK (Homo sapiens, UniProt Q06187); test: Inhibition of BTK in human Ramos-B cells assessed as suppression of BCR/anti-IgM-stimulated Ca2+ flux after 1 hr incubation in dark by FLIPR1 assay
T2 sequence (Q06187 whole entry): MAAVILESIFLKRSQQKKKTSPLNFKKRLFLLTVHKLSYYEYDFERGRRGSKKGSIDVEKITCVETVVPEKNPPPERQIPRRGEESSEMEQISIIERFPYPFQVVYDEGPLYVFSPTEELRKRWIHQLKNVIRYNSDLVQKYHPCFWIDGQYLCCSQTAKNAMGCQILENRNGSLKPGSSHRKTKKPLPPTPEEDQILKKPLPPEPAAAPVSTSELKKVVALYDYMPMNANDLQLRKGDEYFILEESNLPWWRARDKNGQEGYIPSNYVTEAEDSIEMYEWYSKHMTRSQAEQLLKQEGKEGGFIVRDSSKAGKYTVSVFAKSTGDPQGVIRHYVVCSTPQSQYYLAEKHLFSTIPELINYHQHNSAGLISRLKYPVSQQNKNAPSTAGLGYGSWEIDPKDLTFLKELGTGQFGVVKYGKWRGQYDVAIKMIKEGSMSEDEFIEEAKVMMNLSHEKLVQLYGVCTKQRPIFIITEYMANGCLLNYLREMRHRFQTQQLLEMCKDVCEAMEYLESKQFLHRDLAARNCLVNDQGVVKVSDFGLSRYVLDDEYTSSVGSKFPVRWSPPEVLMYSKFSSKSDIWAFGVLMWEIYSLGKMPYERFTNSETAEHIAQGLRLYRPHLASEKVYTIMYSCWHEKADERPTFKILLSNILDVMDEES

[21] = AUC in cynomolgus monkey at 4 mg/kg, po; format: ADME, organism-based, Macaca fascicularis; conditions: in vivo
[22] = Half life in rat at 2 mg/kg, iv; format: ADME, organism-based; conditions: in vivo
Cytochrome P450 2D6 = Cytochrome P450 2D6 (Homo sapiens, UniProt P10635); test: Inhibition of CYP2D6 (unknown origin); format: ADME
Chain of Cytochrome P450 2D6 (P10635 whole entry): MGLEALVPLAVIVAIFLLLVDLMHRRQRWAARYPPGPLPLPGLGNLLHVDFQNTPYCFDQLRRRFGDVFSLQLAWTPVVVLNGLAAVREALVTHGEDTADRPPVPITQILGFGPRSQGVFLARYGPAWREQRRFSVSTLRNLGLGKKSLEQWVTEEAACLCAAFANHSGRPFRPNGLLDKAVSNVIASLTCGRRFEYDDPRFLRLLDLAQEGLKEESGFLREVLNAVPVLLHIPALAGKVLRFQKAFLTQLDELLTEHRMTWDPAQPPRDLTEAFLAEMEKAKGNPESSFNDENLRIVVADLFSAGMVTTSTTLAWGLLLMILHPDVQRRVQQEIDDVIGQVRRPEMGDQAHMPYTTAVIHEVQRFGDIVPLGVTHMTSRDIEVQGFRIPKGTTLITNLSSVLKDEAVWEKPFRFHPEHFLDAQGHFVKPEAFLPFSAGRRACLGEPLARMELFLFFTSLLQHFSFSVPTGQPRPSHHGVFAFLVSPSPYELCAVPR

Cytochrome P450 3A4 = Cytochrome P450 3A4 (Homo sapiens, UniProt P08684); test: Inhibition of CYP3A4 (unknown origin); format: ADME
Chain of Cytochrome P450 3A4 (P08684 whole entry): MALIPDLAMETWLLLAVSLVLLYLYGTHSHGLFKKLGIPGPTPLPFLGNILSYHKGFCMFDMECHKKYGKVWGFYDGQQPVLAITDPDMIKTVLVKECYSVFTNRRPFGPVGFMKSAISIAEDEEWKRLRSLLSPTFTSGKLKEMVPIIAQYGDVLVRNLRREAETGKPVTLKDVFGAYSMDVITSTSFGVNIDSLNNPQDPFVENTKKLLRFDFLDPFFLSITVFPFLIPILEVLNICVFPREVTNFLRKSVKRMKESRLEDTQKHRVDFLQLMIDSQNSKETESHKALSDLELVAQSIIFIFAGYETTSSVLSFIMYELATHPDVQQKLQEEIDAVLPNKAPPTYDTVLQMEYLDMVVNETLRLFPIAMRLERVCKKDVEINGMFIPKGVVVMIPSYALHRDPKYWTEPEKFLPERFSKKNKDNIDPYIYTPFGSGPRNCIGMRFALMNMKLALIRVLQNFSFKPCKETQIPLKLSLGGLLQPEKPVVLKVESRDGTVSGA

[23] = Tmax in cynomolgus monkey at 4 mg/kg, po; format: ADME, organism-based, Macaca fascicularis; conditions: in vivo
[24] = Drug uptake in rat brain relative to plasma concentration; format: ADME
[25] = target: T2, Tyrosine-protein kinase BTK; test: Inhibition of BTK in human peripheral B cells assessed as suppression of BCR/anti-IgM/IgG-stimulated CD86 surface expression; format: cell-based
[26] = Volume of distribution at steady state in cynomolgus monkey at 2 mg/kg, iv; format: ADME, organism-based, Macaca fascicularis; conditions: in vivo, read-out: Vdss
[27] = Clearance in dog at 1 mg/kg, iv; format: ADME, organism-based, Canis lupus familiaris; conditions: in vivo
[28] = target: T2, Tyrosine-protein kinase BTK; test: Inhibition of BTK in human whole blood basophils assessed as suppression of FceRI/anti-IgE-stimulated CD63 surface expression; format: tissue-based
[29] = Tmax in mouse at 6 mg/kg, po; format: ADME, organism-based; conditions: in vivo
Cytochrome P450 2B6 = target: T3, Cytochrome P450 2B6 (Homo sapiens, UniProt P20813); test: Inhibition of CYP2B6 (unknown origin); format: ADME
T3 sequence (P20813 whole entry): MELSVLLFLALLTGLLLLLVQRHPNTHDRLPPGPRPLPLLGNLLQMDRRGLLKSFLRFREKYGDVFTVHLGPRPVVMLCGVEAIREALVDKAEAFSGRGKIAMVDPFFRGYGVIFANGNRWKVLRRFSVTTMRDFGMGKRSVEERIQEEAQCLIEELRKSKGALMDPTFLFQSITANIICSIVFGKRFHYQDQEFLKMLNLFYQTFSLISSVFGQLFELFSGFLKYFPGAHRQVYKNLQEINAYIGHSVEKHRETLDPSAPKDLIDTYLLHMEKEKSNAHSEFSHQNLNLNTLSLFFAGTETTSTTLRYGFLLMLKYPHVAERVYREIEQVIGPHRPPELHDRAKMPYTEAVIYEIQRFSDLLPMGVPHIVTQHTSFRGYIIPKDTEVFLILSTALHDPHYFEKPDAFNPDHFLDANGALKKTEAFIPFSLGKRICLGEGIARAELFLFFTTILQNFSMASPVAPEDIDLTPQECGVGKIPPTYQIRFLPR

[30] = target: T2, Tyrosine-protein kinase BTK; test: Inhibition of BTK in human whole blood assessed as suppression of BCR/anti-IgM/IgG-stimulated CD69 surface expression after 18 hrs with agitation by FITC-staining based FACS analysis; format: tissue-based
[31] = Oral bioavailability in cynomolgus monkey at 4 mg/kg; format: ADME, organism-based, Macaca fascicularis; conditions: in vivo
[32] = Protein binding in rat plasma; format: ADME, cell-free; conditions: read-out: PPB (converted)
[33] = Permeability of the compound at pH 5.5 by PAMPA assay; format: ADME; conditions: read-out: permeability
[34] = Half life in dog at 1 mg/kg, iv; format: ADME, organism-based, Canis lupus familiaris; conditions: in vivo

Cc1c(-c2c(F)cc(C(N)=O)c3[nH]c4c(c23)CC[C@H](C(C)(C)O)C4)cccc1-n1c(=O)c2cccc(F)c2n(C)c1=O (atropisomer R) [BMS-986142]
bioavailability [1]: 93% | Activity (Mus musculus [2]): 72% | MRT [3]: 18 h | MRT [4]: 5.1 h | half-life [5]: 5.1 h | fraction unbound [6]: 0.009 | bioavailability [7]: < 4% | Vd [8]: 3.4 L/kg | IC50 [9]: 140 nM | Papp [10]: 72.5 ×10⁻⁶ cm/s | bioavailability [11]: 67% | AUC [12]: 23 µM·h | Activity (Mus musculus [13]): 100% | Cmax [14]: 1200 nM | IC50 (Cytochrome P450 1A2): > 40000 nM | solubility [15]: 368 µg/mL (≈ 643 µM) | clearance [16]: 4.1 mL/min/kg | MRT [17]: 4.8 h | Tmax [18]: 3 h | solubility [19]: 18 µg/mL (≈ 31.4 µM) | IC50 [20]: 9 nM | AUC [21]: 5 µM·h | half-life [22]: 3.6 h | IC50 (Cytochrome P450 2D6): > 40000 nM | IC50 (Cytochrome P450 3A4): 8500 nM | Tmax [23]: 3.7 h | Drug uptake [24]: < 5% | IC50 [25]: 4 nM | Vd [26]: 3 L/kg | clearance [27]: 3.2 mL/min/kg | IC50 [28]: 89 nM | Tmax [29]: 1 h | IC50 (Cytochrome P450 2B6): > 40000 nM | IC50 [30]: 90 nM | bioavailability [31]: 33% | fraction unbound [32]: 0.017 | Papp [33]: 67.3 ×10⁻⁶ cm/s | half-life [34]: 13 h
